This is an account of results in ChEMBL document CHEMBL1138658, “Novel 2-aminotetralin and 3-aminochroman derivatives as selective serotonin 5-HT7 receptor agonists and antagonists” (J Med Chem, 2004).

pKi: −log10 of the molar value. Some results are limits rather than exact numbers.

Experiment [1] has as its target 5-hydroxytryptamine receptor 7 (Rattus norvegicus) (UniProt P32305). As to the kind of experiment: Stimulation of cAMP production in CHO cells expressing rat 5-hydroxytryptamine 7 receptor. The class given is functional, cell-based. In outline: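 cAMP production in CHO cells expressing rat 5-HT7 receptor. Efficacy is expressed as percent of the 5-HT-stimulated production.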

Another experiment concerns the target Adrenergic receptor beta (Rattus norvegicus, UniProt P18090+P10608+P26255). As to the kind of experiment: Inhibition of [3H]DHA binding to rat cortex Beta receptor.
In experiment [2] the target is 5-hydroxytryptamine receptor 2A (Rattus norvegicus, UniProt P14842). The experiment in a line: Inhibition of [3H]- Ketanserin binding to rat cortex 5-HT2A receptor.
The target in another experiment is D(1A) dopamine receptor (Rattus norvegicus, UniProt P18901). The experiment in a line: Inhibition of [3H]SCH-23390 binding to rat striatum Dopamine receptor 1. It counts as tissue-based.
Experiment [3] concerns the target Muscarinic acetylcholine receptor. As to the kind of experiment: Inhibition of [3H]- QNB binding to rat cortex muscarinic receptor.
The target in experiment [4] is T1, 5-hydroxytryptamine receptor 1A (Rattus norvegicus, UniProt P19327).
T1 sequence (P19327 whole entry): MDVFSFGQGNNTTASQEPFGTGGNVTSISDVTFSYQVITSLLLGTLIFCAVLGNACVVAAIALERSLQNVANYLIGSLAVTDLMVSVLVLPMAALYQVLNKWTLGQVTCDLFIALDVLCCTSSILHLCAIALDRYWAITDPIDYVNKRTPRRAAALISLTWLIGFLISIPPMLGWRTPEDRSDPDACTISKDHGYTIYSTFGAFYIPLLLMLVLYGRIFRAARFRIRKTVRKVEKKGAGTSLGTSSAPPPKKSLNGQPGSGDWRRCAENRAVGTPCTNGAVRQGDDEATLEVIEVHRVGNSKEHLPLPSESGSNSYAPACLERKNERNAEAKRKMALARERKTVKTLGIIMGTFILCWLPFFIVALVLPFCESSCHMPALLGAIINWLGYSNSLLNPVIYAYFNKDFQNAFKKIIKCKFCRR
The experiment in a line: Inhibition of [3H]8-OH-DPAT binding to rat 5-hydroxytryptamine 1A receptor. The gist of the method: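 Radioligand [3H]-8-OH-DPAT; receptor source either CHO cells expressing human 5-HT1A or rat hippocampal cells.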

Experiment [5] addresses T2, 5-hydroxytryptamine receptor 7 (Rattus norvegicus, UniProt P32305). As to the kind of experiment: Inhibition of [3H]-5-HT binding to rat 5-hydroxytryptamine 7 receptor. In outline:
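Rat 5-HT7 receptor expressed in CHO or Sf9 cells; [3H]-5-HT radioligand displacement.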

For experiment [6], the target named is T3, 5-hydroxytryptamine receptor 1A (Homo sapiens, UniProt P08908).
T3 sequence (P08908 whole entry): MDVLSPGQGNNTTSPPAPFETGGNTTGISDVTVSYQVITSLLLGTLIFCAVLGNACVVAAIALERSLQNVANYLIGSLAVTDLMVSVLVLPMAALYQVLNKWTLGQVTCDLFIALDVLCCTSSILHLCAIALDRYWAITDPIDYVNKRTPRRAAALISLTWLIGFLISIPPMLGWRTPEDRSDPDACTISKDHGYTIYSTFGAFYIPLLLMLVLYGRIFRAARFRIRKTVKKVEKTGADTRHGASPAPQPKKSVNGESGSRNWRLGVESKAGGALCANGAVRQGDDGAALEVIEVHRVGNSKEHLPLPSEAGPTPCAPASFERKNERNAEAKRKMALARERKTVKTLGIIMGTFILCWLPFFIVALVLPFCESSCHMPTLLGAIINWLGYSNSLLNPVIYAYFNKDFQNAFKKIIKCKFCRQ
As to the kind of experiment: Inhibition of [3H]8-OH-DPAT binding to human 5-HT1A receptor. In outline: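 Human 5-HT1A receptor expressed in CHO cells, labelled with [3H]-8-OH-DPAT.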

Experiment [7] addresses T2, 5-hydroxytryptamine receptor 7. The experiment in a line: Inhibition of [3H]5-HT binding to rat 5-HT7 receptor. The gist of the method: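 Displacement of [3H]-5-HT from rat 5-HT7 receptor expressed in CHO or Sf9 cells.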

T2 sequence (P32305 whole entry): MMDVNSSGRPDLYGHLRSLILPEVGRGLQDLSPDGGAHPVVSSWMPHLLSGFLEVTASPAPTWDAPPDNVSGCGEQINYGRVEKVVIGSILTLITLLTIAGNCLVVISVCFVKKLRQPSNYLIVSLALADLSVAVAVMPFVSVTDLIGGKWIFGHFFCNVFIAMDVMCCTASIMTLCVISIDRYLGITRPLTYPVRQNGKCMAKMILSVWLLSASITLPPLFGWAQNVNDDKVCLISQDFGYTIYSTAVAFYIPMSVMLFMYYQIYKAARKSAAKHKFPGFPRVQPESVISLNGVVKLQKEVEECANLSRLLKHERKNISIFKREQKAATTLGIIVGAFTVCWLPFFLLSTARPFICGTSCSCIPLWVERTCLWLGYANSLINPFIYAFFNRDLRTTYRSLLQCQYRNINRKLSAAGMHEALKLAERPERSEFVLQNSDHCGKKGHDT
Chain of D(1A) dopamine receptor (P18901 whole entry): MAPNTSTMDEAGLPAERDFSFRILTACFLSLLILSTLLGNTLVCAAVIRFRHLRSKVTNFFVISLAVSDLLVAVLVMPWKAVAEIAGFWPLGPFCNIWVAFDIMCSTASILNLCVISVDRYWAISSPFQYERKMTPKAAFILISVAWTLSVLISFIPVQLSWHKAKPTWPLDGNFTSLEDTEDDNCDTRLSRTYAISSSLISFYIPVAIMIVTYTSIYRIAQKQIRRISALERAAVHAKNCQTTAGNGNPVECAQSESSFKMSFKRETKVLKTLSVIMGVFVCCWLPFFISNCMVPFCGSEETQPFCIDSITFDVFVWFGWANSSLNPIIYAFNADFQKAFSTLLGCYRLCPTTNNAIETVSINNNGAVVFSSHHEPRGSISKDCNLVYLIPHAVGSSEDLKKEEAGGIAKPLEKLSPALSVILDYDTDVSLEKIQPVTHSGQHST
Chain of 5-hydroxytryptamine receptor 7 (Rattus norvegicus) (P32305 whole entry): as the sequence (P32305 whole entry) above
Chain of 5-hydroxytryptamine receptor 2A (P14842 whole entry): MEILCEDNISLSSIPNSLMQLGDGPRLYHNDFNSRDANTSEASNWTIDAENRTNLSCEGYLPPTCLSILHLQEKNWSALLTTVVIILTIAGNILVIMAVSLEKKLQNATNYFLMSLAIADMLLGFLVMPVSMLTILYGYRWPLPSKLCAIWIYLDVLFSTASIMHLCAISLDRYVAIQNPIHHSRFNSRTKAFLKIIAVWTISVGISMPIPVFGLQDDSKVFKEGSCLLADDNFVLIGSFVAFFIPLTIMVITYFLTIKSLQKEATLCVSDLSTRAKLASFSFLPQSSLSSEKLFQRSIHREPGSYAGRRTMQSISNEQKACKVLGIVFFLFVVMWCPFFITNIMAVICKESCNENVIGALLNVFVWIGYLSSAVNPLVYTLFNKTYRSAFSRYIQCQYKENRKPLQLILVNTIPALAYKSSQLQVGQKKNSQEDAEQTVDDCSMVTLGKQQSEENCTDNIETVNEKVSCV

For orientation: Ki means the equilibrium dissociation constant of an inhibitor or competing ligand from its target. A higher Ki goes with weaker binding. What is called pKi is −log10 of the Ki, conventionally taken in molar units. Higher therefore signals a small Ki. As to `COc1cccc(OC)c1-c1cccc2c1CC[C@H](N(C)C)C2`, the Efficacy in experiment [1] is < 10%. In addition, the Ki (on Adrenergic receptor beta; in experiment [3]) was > 1000 nM in each case. Besides, the pKi was 5.87 in experiment [2]; < 6.00 on D(1A) dopamine receptor; 5.85 in [4]; 8.59 in experiment [5]; 5.85 in [6]; 8.59 in [7].
Regarding `CCCN(CCC)[C@H]1CCc2c(cccc2-c2c(OC)cccc2OC)C1`, the Efficacy in experiment [1] worked out at 100%. In addition, the inhibition constant Ki (on Adrenergic receptor beta; in experiment [3]) was > 1000 nM each time. Besides, the negative logarithm of the Ki (pKi) was 5.84 in experiment [2]; < 6.00 on D(1A) dopamine receptor; 6.46 in experiment [4]; 8.10 in experiment [5]; 6.46 in experiment [6]; 8.10 in experiment [7].
